Results taken from ChEMBL document CHEMBL4325919, “3,5-Disubstituted-indole-7-carboxamides as IKKβ Inhibitors: Optimization of Oral Activity via the C3 Substituent” (ACS Med Chem Lett, 2018).
Converted amounts (≈) assume the structure as drawn.

Columns and labels:
[1] = biological target: T1, Inhibitor of nuclear factor kappa-B kinase subunit beta (Homo sapiens, UniProt O14920); test: Inhibition of recombinant human C-terminal GST-tagged IKKbeta (1 to 737 residues) expressed in baculovirus expression system using GST-IkBalpha substrate measured after 30 mins by TR-FRET assay
T1 sequence (O14920 whole entry): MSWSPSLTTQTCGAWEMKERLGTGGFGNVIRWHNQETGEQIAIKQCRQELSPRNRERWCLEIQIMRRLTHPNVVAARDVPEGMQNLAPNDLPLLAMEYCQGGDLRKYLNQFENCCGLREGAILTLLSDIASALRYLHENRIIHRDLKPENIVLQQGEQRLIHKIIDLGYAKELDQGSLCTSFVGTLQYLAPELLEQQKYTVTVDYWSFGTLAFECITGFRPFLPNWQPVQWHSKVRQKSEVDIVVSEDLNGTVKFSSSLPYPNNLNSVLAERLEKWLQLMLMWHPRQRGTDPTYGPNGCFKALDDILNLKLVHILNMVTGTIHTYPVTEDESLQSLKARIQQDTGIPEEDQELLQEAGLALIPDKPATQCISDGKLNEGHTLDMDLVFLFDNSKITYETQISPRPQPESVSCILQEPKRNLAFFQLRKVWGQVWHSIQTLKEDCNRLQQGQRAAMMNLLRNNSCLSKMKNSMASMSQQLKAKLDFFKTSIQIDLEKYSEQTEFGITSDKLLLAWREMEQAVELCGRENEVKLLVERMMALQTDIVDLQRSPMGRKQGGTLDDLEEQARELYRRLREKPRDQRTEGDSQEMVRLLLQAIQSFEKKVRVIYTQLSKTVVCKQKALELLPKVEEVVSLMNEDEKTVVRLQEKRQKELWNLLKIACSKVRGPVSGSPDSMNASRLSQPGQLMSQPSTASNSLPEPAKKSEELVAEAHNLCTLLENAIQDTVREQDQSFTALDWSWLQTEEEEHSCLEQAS
Method in brief: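 IKK pIC50 values are the mean of more than 2 determinations unless noted otherwise. Compounds were tested as racemic mixtures.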

[2] = Volume of distribution at steady state in Sprague-Dawley rat at 2 mg/kg, po or 1 mg/kg, iv; assay type: ADME, organism-based; settings: in vivo, read-out: Vdss
Method in brief: (§1)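 Male Sprague Dawley rats, n=2 (n=3 for one compound). The i.v. leg used 5% DMSO with 20% Cavitron and the oral leg 5% DMSO with 6% Cavitron. Oral doses were 2 mg/kg, or 2.1 mg/kg where stated. The i.v. dose was 1 mg/kg. Clearance is plasma clearance.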

[3] = Oral bioavailability in Sprague-Dawley rat at 2 mg/kg; assay type: ADME, organism-based; settings: in vivo; method in brief: as §1
[4] = Permeability of the compound by PAMPA; assay type: ADME; settings: read-out: permeability
[5] = AUC in Sprague-Dawley rat at 2 mg/kg, po; assay type: ADME, organism-based; settings: in vivo; method in brief: as §1
[6] = Half life in Sprague-Dawley rat at 2 mg/kg, po or 1 mg/kg, iv; assay type: ADME, organism-based; settings: in vivo; method in brief: as §1
[7] = biological target: T1, Inhibitor of nuclear factor kappa-B kinase subunit beta; test: Inhibition of IKKbeta in human CD14-positive monocytes assessed as reduction in LPS-stimulated TNFalpha secretion preincubated for 30 mins followed by LPS stimulation and measured after 24 hrs by Alpha screen assay; assay type: cell-based
[8] = Kinetic aqueous solubility of the compound by UV-HPLC analysis; assay type: physicochemical; settings: buffer; read-out: Kinetic_solubility
[9] = Plasma clearance in Sprague-Dawley rat at 2 mg/kg, po or 1 mg/kg, iv; assay type: ADME, organism-based; method in brief: as §1
Rattus norvegicus [10] = test: (§2) Antiinflammatory activity in LPS-induced rat neutrophilia model assessed as inhibition of LPS-induced increase in neutrophils in bronchoalveolar lavage at 50 umol/kg, po administered 30 mins prior to 20 mins nebulized LPS challenge and measured after 4 hrs by diff quick staining based hemocytometric method relative to control; assay type: functional
[11] = Plasma clearance in Beagle dog at 2.03 mg/kg, po or 1.11 mg/kg, iv; assay type: ADME, organism-based, Canis lupus familiaris
Method in brief: (§3)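 Male Beagle dogs, n=3. Vehicles were 5% DMSO with 20% Cavitron for i.v. dosing at 1.11 mg/kg and 5% DMSO with 6% Cavitron for oral dosing at 2.03 mg/kg. Derived values were plasma clearance, steady-state volume of distribution, half-life and oral bioavailability.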

Canis familiaris = test: Anti-inflammatory activity in inhaled LPS-induced Beagle dog lung neutrophilia model assessed as inhibition of LPS-induced increase in neutrophils in bronchoalveolar lavage administered orally 30 mins prior to LPS instillation and measured after […] by diff quick staining based hemocytometric method; assay type: functional; settings: Canis lupus familiaris, po
Rattus norvegicus [12] = test: Anti-inflammatory activity in LPS-induced Lewis rat inflammation model assessed as inhibition of LPS-induced TNFalpha secretion in blood administered orally 30 mins prior to LPS challenge and measured after 2 hrs by ELISA; assay type: functional; settings: po
[13] = Volume of distribution at steady state in Beagle dog at 2.03 mg/kg, po or 1.11 mg/kg, iv; assay type: ADME, organism-based, Canis lupus familiaris; settings: in vivo, read-out: Vdss; method in brief: as §3
[14] = AUC in Beagle dog at 2.03 mg/kg, po; assay type: ADME, organism-based, Canis lupus familiaris; settings: in vivo; method in brief: as §3
[15] = Half life in Beagle dog at 2.03 mg/kg, po or 1.11 mg/kg, iv; assay type: ADME, organism-based, Canis lupus familiaris; settings: in vivo; method in brief: as §3
[16] = Oral bioavailability in Beagle dog at 2.03 mg/kg; assay type: ADME, organism-based, Canis lupus familiaris; settings: in vivo; method in brief: as §3
[17] = Plasma clearance in Sprague-Dawley rat at 2.1 mg/kg, po or 1 mg/kg, iv; assay type: ADME, organism-based; method in brief: as §1
[18] = Oral bioavailability in Sprague-Dawley rat at 2.1 mg/kg; assay type: ADME, organism-based; settings: in vivo; method in brief: as §1
[19] = Half life in Sprague-Dawley rat at 2.1 mg/kg, po or 1 mg/kg, iv; assay type: ADME, organism-based; settings: in vivo; method in brief: as §1
[20] = Volume of distribution at steady state in Sprague-Dawley rat at 2.1 mg/kg, po or 1 mg/kg, iv; assay type: ADME, organism-based; settings: in vivo, read-out: Vdss; method in brief: as §1
[21] = AUC in Sprague-Dawley rat at 2.1 mg/kg, po; assay type: ADME, organism-based; settings: in vivo; method in brief: as §1
Rattus norvegicus [22] = test: as §2, with “100” for “50”; assay type: functional

SMILES: CN1C(=O)CCC1c1c[nH]c2c(C(N)=O)cc(-c3ccccc3)cc12 (stereo not drawn)
- IC50 [1]: 501 nM

SMILES: NCCS(=O)(=O)N1CCC(c2c[nH]c3c(C(N)=O)cc(-c4ccccc4)cc23)CC1
- Vd [2]: 3 L/kg
- bioavailability [3]: 3%
- IC50 [1]: 7.94 nM
- Papp [4]: 0.3 ×10⁻⁶ cm/s
- AUC [5]: 48 ng·h/mL
- half-life [6]: 266 min
- IC50 [7]: 140 nM
- solubility kinetic [8]: 33 µM (≈ 14.1 µg/mL)
- clearance [9]: 14 mL/min/kg

SMILES: NC(=O)c1cc(-c2ccccc2)cc2c(C3CCN(S(=O)(=O)CCCN4CCOCC4)CC3)c[nH]c12
- Vd [2]: 0.43 L/kg
- bioavailability [3]: 53%
- IC50 [1]: 31.6 nM
- Papp [4]: 31.8 ×10⁻⁶ cm/s
- inhibition in vivo at 50 µmol/kg (Rattus norvegicus [10]): 30%
- AUC [5]: 2030 ng·h/mL
- half-life [6]: 71 min
- IC50 [7]: 200 nM
- solubility kinetic [8]: 36 µM (≈ 18.4 µg/mL)
- clearance [9]: 8.9 mL/min/kg

SMILES: NC(=O)c1cc(-c2ccccc2)cc2c(C3CCS(=O)(=O)CC3)c[nH]c12
- Vd [2]: 2.8 L/kg
- bioavailability [3]: 97%
- clearance [11]: 23.6 mL/min/kg
- ED50 (Canis familiaris): 2.9 µmol/kg
- ED50 (Rattus norvegicus [12]): 7.6 µmol/kg
- IC50 [1]: 10 nM
- Papp [4]: 27.7 ×10⁻⁶ cm/s
- Vd [13]: 1.54 L/kg
- AUC [14]: 753 ng·h/mL
- AUC [5]: 904 ng·h/mL
- half-life [15]: 56.9 min
- half-life [6]: 94.8 min
- IC50 [7]: 80 nM
- solubility kinetic [8]: 130 µM (≈ 47.9 µg/mL)
- clearance [9]: 35 mL/min/kg
- bioavailability [16]: 52.6%

SMILES: NC(=O)c1cc(-c2ccccc2)cc2c(C3CCN(S(=O)(=O)CCCN4CCCCC4)CC3)c[nH]c12
- IC50 [1]: 7.94 nM
- Papp [4]: 24 ×10⁻⁶ cm/s
- solubility kinetic [8]: 162 µM (≈ 82.4 µg/mL)

SMILES: NC(=O)c1cc(-c2ccccc2)cc2c([C@@H]3C[C@H]4CC[C@@H](C3)S4(=O)=O)c[nH]c12
- IC50 [1]: 79.4 nM

SMILES: CCN(CC)CCCS(=O)(=O)N1CCC(c2c[nH]c3c(C(N)=O)cc(-c4ccccc4)cc23)CC1
- IC50 [1]: 15.8 nM
- Papp [4]: 20 ×10⁻⁶ cm/s
- IC50 [7]: 190 nM
- solubility kinetic [8]: 173 µM (≈ 85.9 µg/mL)

SMILES: NC(=O)c1cc(-c2ccccc2)cc2c(C3CCN(S(=O)(=O)CCCN4CCCC4)CC3)c[nH]c12
- Vd [2]: 1 L/kg
- bioavailability [3]: 12%
- IC50 [1]: 10 nM
- Papp [4]: 16 ×10⁻⁶ cm/s
- AUC [5]: 998 ng·h/mL
- half-life [6]: 276 min
- IC50 [7]: 50 nM
- solubility kinetic [8]: 185 µM (≈ 91.5 µg/mL)
- clearance [9]: 4 mL/min/kg

SMILES: CC1(C)CC(c2c[nH]c3c(C(N)=O)cc(-c4ccccc4)cc23)NC1=O (stereo not drawn)
- IC50 [1]: 20 nM

SMILES: CN(C)CCS(=O)(=O)N1CCC(c2c[nH]c3c(C(N)=O)cc(-c4ccccc4)cc23)CC1
- clearance [17]: 7.43 mL/min/kg
- IC50 [1]: 10 nM
- Papp [4]: 27 ×10⁻⁶ cm/s
- bioavailability [18]: 46%
- half-life [19]: 105 min
- IC50 [7]: 500 nM
- Vd [20]: 0.84 L/kg
- solubility kinetic [8]: 8 µM (≈ 3.64 µg/mL)
- AUC [21]: 2080 ng·h/mL

SMILES: CC(=O)CCc1c[nH]c2c(C(N)=O)cc(-c3ccccc3)cc12
- IC50 [1]: 126 nM

SMILES: NC(=O)c1cc(-c2ccccc2)cc2c(C3CCC(=O)C3)c[nH]c12 (stereo not drawn)
- IC50 [1]: 79.4 nM

SMILES: CCS(=O)(=O)N1CCC(c2c[nH]c3c(C(N)=O)cc(-c4ccccc4)cc23)CC1
- Vd [2]: 1 L/kg
- bioavailability [3]: 58%
- inhibition in vivo at 100 µmol/kg (Rattus norvegicus [22]): 30%
- Papp [4]: 25 ×10⁻⁶ cm/s
- AUC [5]: 1220 ng·h/mL
- half-life [6]: 69 min
- IC50 [7]: 190 nM
- clearance [9]: 16 mL/min/kg
